Results published in PubChem BioAssay AID504382 (The Scripps Research Institute Molecular Screening Center, 2011).
Out of some 2,500 compounds screened, about 460 (18%) were called active. Not all results are given here. Unmarked numbers belong to inactive results.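 How the source made its calls: active means mean activation above a cutoff of low control average plus 3 SD from the earlier screen (cut at about 12% in these data); inactive means the rest.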

Test: compound fluorescence interference without thin filaments, confirmation, artefact control for cardiac RTF calcium sensitizer project, biochemical (AID 504382)
Details: IANBD fluorescence interference counterscreen, buffer, EC20 Ca2+; at 7.2 µM; active compounds read high
In short: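 Medium: MOPS buffer, 190 mM, with KCl, MgCl2, EGTA, NTA, DTT, pH 7.20; Dosing: one dose of 7.2 µM, 0.7% DMSO; Probe or stimulus: calcium at EC20 level, 0.472 mM final; Incubation: 15 min, 25 °C; Evaluation: compound fluorescence interference relative to control well signal range; Signal: fluorescence, 480/540 nm.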

SMILES	fluorescence artifact activation
Nc1c(C(=O)NCC2CCCO2)c2nc3ccccc3nc2n1Cc1ccco1 (configuration not stated)	732% (active)
COc1ccc(N=Nc2c(O)[nH]c(=S)[nH]c2=O)cc1	0.58%
COCCNC(=O)c1c(N)n(Cc2ccco2)c2nc3ccccc3nc12	1.48%
Nc1ccc2ccc3cccc[n+]3c2c1	0.21%
O=c1[nH]c(=O)n(-c2ccccc2)c(O)c1/C=C/C=Nc1ccccc1	0.01%
COC(=O)[C@H]1C[C@@H]1[C@H](NP(=O)(c1ccccc1)c1ccccc1)c1ccccc1	0.01%
CCOC(=O)c1cc(CC)sc1/N=C/c1c(O)[nH]c(=S)[nH]c1=O	1.47%
FC(F)(F)c1ccc2c(c1)nnn2C1CCN(Cc2nnnn2Cc2ccccc2)CC1	0.25%
CCOP(=O)(Cc1cc(C#N)oc1C)OCC	0.13%
CN1C(=O)C(=Cc2ccc(N3CCOCC3)o2)C(=O)N(C)C1=S	0.02%
CCC1(C)OC(c2ccccc2)=C/C(=C/C=C2C(=O)NC(=O)NC2=O)O1 (configuration not stated)	4.44%
CCC(CO)NC(=O)C1C=C2c3cccc4[nH]cc(c34)CC2N(C)C1 (configuration not stated)	1.39%
O=C1NC(=O)C(=Cc2ccc(N3CCOCC3)o2)C(=O)N1	-0.04%
C=CCN1C(=O)/C(=C/c2ccc(N3CCOCC3)o2)C(=O)NC1=S	5.89%
COC(=O)C1=C(c2cccc(OC)c2OC)C[C@@H]2CC[C@H]1N2C(=O)NCc1ccco1	1.08%
Nc1c2c(nc3ccccc13)CCN(Cc1ccccc1)C2	26.4% (active)
COc1ccc(-n2c(O)c(/C=C/C=Nc3ccccc3)c(=O)[nH]c2=O)cc1	-0.12%
CCc1ccccc1N1C(=O)/C(=C/c2ccc(N3CCN(C)CC3)o2)C(=O)NC1=S	119% (active)
Cn1c(O)c(/C=C/C=Nc2ccccc2)c(=O)n(C)c1=S	5.68%

SMILES	fluorescence artifact activation
CN1C(=O)/C(=C/c2ccc(N3CCCCCC3)o2)C(=O)NC1=S	1.84%
O=c1cc(C(F)(F)F)c2cc3c4c(c2o1)CCCN4CCC3	19.7% (active)
O=[N+]([O-])c1ccc(N2CCCC2)c2ncccc12	9.73%
O=C1NC(=O)N(c2ccc3c(c2)OCO3)C(=O)/C1=C\c1ccc(N2CCCCC2)o1	0.37%
O=c1[nH]c(=S)n(-c2ccc(Br)cc2)c(O)c1C=Nc1ccc(N2CCOCC2)cc1	0.07%
C[C@]12CCC3C(CC[C@H]4C[C@@H](O)[C@H](O)C[C@]34C)C1CC[C@@H]2O (some centres not stated)	4.4%
CCOCCCNC(=O)C1c2cc(OC)c(OC)cc2C(=O)N2CCCCC12 (configuration not stated)	0.42%
COc1cccc2c1C(=O)c1c(O)c3c(c(O)c1C2=O)CC(O)(C(C)=NO)CC3OC1CC(N)C(O)C(C)O1 (configuration not stated)	0.43%
COc1ccc(N2C(=O)NC(=O)/C(=C\c3cn(C)c4ccccc34)C2=O)cc1	-0.05%
Cc1cc(N2CCCC2)ccc1C=C(C#N)C#N	17.8% (active)
C/C(=N\N1CCCCC1c1cccnc1)c1c(O)n(C2CCCCC2)c(=S)[nH]c1=O (configuration not stated)	13.8% (active)
C=CCn1c(O)c(C=NC2CCN(Cc3ccccc3)CC2)c(=O)[nH]c1=O	-0.06%
CCCc1cc(=O)oc2cc(OCC(=O)N3CCC(C(=O)O)(c4ccccc4)CC3)ccc12	0.1%
Cc1ccccc1N1C(=O)NC(=O)/C(=C\c2cc(Br)c(N3CCOCC3)o2)C1=O	-0.03%
Cc1cc2c(C(F)(F)F)cc(=O)oc2c2c1NCCC2	26.6% (active)
COC(=O)C1=C(c2cccc(OC)c2OC)C[C@@H]2CC[C@H]1N2C(=O)NCCCOC(C)C	0.79%
O=C1NC(=O)N(Cc2ccccc2)C(=O)/C1=C\N1CCCc2ccccc21	2.74%
N#CC(C#N)=Cc1ccc(-c2ccccc2F)o1	6.89%
COC(=O)C1=C(c2ccc(F)cc2OCc2ccccc2)C[C@@H]2CC[C@H]1N2C(=O)NCc1ccc(OC)c(OC)c1	57% (active)

SMILES	fluorescence artifact activation
COc1ccc(CC(=O)N2CCN(C)CC2)cc1OC	0.89%
COc1ccc(OC)c(-n2c(O)c(C=NCCN3CCNCC3)c(=O)[nH]c2=S)c1	3.37%
O=c1[nH]c(O)c(C=Nc2ccccc2Oc2ccccc2)c(=O)[nH]1	0.37%
Cn1cc(C=C(C#N)C#N)c2ccccc21	20% (active)
CCn1c(O)c(C=Nc2ccc(N3CCOCC3)cc2)c(=O)n(CC)c1=S	23.9% (active)
Cc1cc(Cl)nc(N)n1	14.3% (active)
Cc1cc(Cl)ccc1C(=O)C1CCCN(C2CCSCC2)C1 (configuration not stated)	0%
CC(C)c1ccc(N2C(=O)NC(=O)/C(=C/C=C/c3ccco3)C2=O)cc1	-0.06%
C[C@]12CCC(=O)C=C1CC[C@@H]1[C@@H]2CC[C@]2(C)C(=O)CC[C@@H]12	0.01%
CN1Cc2c(c(C#N)c(N)n(C)c2=S)CC1(C)C	-0.06%
Cc1cc(C=C(C#N)C#N)ccc1N1CCCC1	0.79%
Cc1ccc(-n2c(O)c(/C=C/C=Nc3ccccc3)c(=O)[nH]c2=O)cc1	7.82%
COC(=O)C1=C(c2cccc(C#N)c2)C[C@@H]2CC[C@H]1N2C(=O)N1CCOCC1	1.36%
COc1ccccc1N1C(=O)NC(=O)/C(=C/c2ccc3c4c(cccc24)CC3)C1=O	0.07%
COc1ccc2c3c([nH]c2c1)C(C)=NCC3	0.04%
C#C[C@]1(O)CC[C@H]2[C@@H]3CCC4=Cc5nc6nc7ccccc7n6cc5C[C@]4(C)[C@H]3CC[C@@]21C	0.16%
CCCCC(=O)N/N=C/c1c(O)n(CC)c(=S)n(CC)c1=O	0.21%
CCN(CC)c1ccc(/C=C2\C(=O)NC(=S)N(c3ccc(OC)cc3OC)C2=O)o1	0.1%
CCOCCCn1c(N)c(C(=O)Nc2sc3c(c2C(=O)OC)CCCC3)c2nc3ccccc3nc21	2.92%
